ABCB6 inh MLPCN: ABCB6 transporter inhibitors, primary screen, K562-ABCB6 cells, flow cytometry, MLPCN library. 0.19% of 360,000 active. K562-ABCB6 porphyrin accumulation, 1 h; hits give low values. fluorescence ratio to DMSO, % at 10 µM. ATP-binding cassette sub-family B member 6 (Homo sapiens), Q9NP58;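 active = fluorescence ratio to DMSO below 75%, the collection mean minus 3 SD; inconclusive = too few cells collected in the well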;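 also: signal is porphyrin accumulated inside mitochondria; 100% equals median channel fluorescence of DMSO control wells; lower ratio means ABCB6 inhibition with less porphyrin fluorescence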
Xi reactivation: activators of inactive X chromosome reactivation, primary screen, imaging, XiGFP fibroblasts, GFP high-content imaging, set 2 | 0.055% of 360,000 active | XiGFP mouse fibroblasts, % GFP-positive cells imaging, 3 d; cells co-treated with 5-aza-dC sensitizer; scaled so ellipticine positive control = 100% | AID 743238, 2013 | activation, % at 7.58 µM;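 active = mean normalized replicate activation at least 10% and every replicate at or above 10%; inconclusive = only one of the two criteria met; inactive = mean below 10% and not all replicates reach 10%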;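 also: 0% = median of on-plate neutral control wells and 100% = ellipticine 6 µM median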
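System: SV40-immortalized XiGFP fibroblast cells, line 68-5-11 / Incubation: 3-day compound exposure, then 15 min fixation at room temperature / Compound: single concentration per compound, delivered by pin transfer / Buffer or medium: DMEM plus 5-aza-dC sensitizer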
Myeloid diff 2: induction of myeloid progenitor differentiation, primary screen, cell-based, flow cytometry, MLPCN library | ER-HoxA9 myeloid progenitors, lysozyme-GFP differentiation | calls only at 10 µM | 1% of 360,000 active;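 active = normalized GFP-positive differentiation at or above the plate's own cutoff, the solvent-only control mean plus 3 SD; inconclusive = no clear call, values can overlap the other calls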;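 also: cells exposed to compound for four days before flow analysis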
Myeloid diff CP1: inducers of myeloid progenitor differentiation, confirmation, cell-based, GFP/Mac1 flow cytometry, cherry pick 01; ER-HoxA9 myeloid progenitors, GFP/Mac1 double-positive flow; 2% of 2,300 active; calls only; shares compounds with Myeloid diff 2;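 active = share of green or green-and-red cells above 9 and 9% in run 1 or 4 and 3% in run 2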
GFP autofluor: flagged as fluorescent in myeloid differentiation counter-screen; shares compounds with Myeloid diff 2; ER-HoxA9 myeloid progenitors, no estrogen, GFP autofluorescence flow cytometry; vehicle wells 0%, positive control 100%; fluorescence response, % (concentration not given with the values); 7.4% of 2,300 active; AID 651707;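 active = over 5% cells positive for green fluorescent reporter, or over 2% positive for both it and APC stain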;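 also: range taken on the double positive population between DMSO and positive control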
* = called active by the depositor; i = inactive; ? = inconclusive; . = no result given; + = active, no number. This is one part of a sample in which hits are shown more often than they occur.

SMILES | ABCB6 inh MLPCN | Xi reactivation | Myeloid diff 2 | Myeloid diff CP1 | GFP autofluor
C[C@@H]1CN([C@H](C)CO)C(=O)Cc2cc(NC(=O)Nc3ccccc3)ccc2O[C@@H]1CN(C)CC1CC1 | . | 1 | . | . | .
Cc1ccccc1-c1ccc([C@@H]2[C@@H](CO)N3C(=O)CN(C(=O)c4cccnc4)C[C@@H]23)cc1 | . | 0 | . | . | .
CN(C)c1ccc(/C=C2\Oc3ccc(C#Cc4cccc(N)c4)cc3C2=O)cc1 | 478 | . | i | i | 98*
CCNC(=O)Nc1ccc2c(c1)C(=O)N(C)[C@H]1CC[C@H](CC(=O)NCc3ccc(F)cc3)O[C@@H]1CO2 | . | 0 | . | . | .
Clc1cccc(CNc2ccn3nc(-c4ccc(OCc5ccccc5)cc4)cc3n2)c1 | 80 | 0 | + | i | 1
NC(=O)CC(NC(=O)c1ccccc1)c1ccc(NCc2ccccc2)c([N+](=O)[O-])c1 (stereo not given) | 96 | 0 | i | . | .
C[C@H]1CN([C@@H](C)CO)C(=O)c2cc(NC(=O)Cn3cnnn3)ccc2O[C@H]1CN(C)C(=O)Nc1ccc(C(F)(F)F)cc1 | . | 0 | . | . | .
O=C1CCC/C(=N/NC(=O)c2cc(NS(=O)(=O)c3cccs3)cc(NS(=O)(=O)c3cccs3)c2)C1 | 99 | . | i | . | .
CCCC#Cc1ccc([C@@H]2[C@@H](CO)N3C(=O)CN(C(=O)Nc4ccccc4F)C[C@@H]23)cc1 | . | 0 | . | . | .
COc1ccc(Oc2cn[nH]c2-c2ccc(O)cc2O)cc1 | 101 | . | i | . | .
COc1ccc(NC(=O)N(C)C[C@@H]2Oc3ccc(NS(=O)(=O)c4ccc(F)cc4)cc3C(=O)N([C@H](C)CO)C[C@@H]2C)cc1 | . | 0 | . | . | .
Cn1c(C(=O)NC2CCCCC2)cc2sccc21 | 100 | . | i | . | .
COc1ccccc1S(=O)(=O)N[C@@H]1CC[C@@H](CCNC(=O)C2CC2)O[C@@H]1CO | . | 1 | . | . | .
CCNC(=O)C[C@@H]1CC[C@H]2[C@@H](COC[C@@H](O)CN2C(=O)C2CC2)O1 | . | 0 | . | . | .
CC1CCN(c2ccc3nnc(CCC(=O)Nc4cccc(F)c4)n3n2)CC1 | 98 | 0 | i | . | .
COc1ccc(-c2nc(CN3CCC(C(=O)NC4CC4)CC3)c(C)o2)cc1OC | 95 | 0 | i | . | .
C[C@H](CO)N1C[C@H](C)[C@@H](CN(C)S(=O)(=O)c2cccs2)OCCCC[C@H](C)Oc2ccc(N(C)C)cc2C1=O | . | 0 | . | . | .
CCC(C)(C(=O)NC1CCCC1)N(Cc1ccco1)C(=O)c1ccccn1 (stereo not given) | 98 | . | i | . | .
COc1cc(/C=C2\SC(=S)N(NC(=O)c3ccc(O)c(OC)c3)C2=O)ccc1O | 249 | 0 | i | i | 28*
CCCN(C)C[C@@H]1OCCCC[C@@H](C)Oc2ccc(NS(=O)(=O)c3ccccc3)cc2C(=O)N([C@H](C)CO)C[C@@H]1C | . | 0 | . | . | .
COC(=O)Nc1ccc2c(c1)N(C(=O)CCN1CCOCC1)c1ccccc1S2 | 98 | . | i | . | .
N#CC(=C(O)CN1CCN(c2ccccc2F)CC1)c1nc(-c2ccc(Cl)cc2)cs1 | 87 | 0 | i | . | .
CCCc1nnc(NC(=O)CCC(=O)N2CCN(c3ccccc3)CC2)s1 | 97 | 0 | i | i | 0
COc1ccc(C#Cc2ccc3c(c2)[C@H]2[C@H](CCN2S(=O)(=O)c2ccc(OC)cc2)[C@@H](CO)N3C)cc1 | . | 0 | . | . | .
COc1ccc(N2CC(C(=O)OCC(=O)c3ccc(C)cc3)CC2=O)cc1 (stereo not given) | 97 | 1 | + | i | 0
SMILES | ABCB6 inh MLPCN | Xi reactivation | Myeloid diff 2 | Myeloid diff CP1 | GFP autofluor
COc1cccc(-n2cnc3scc(-c4cccs4)c3c2=O)c1 | 98 | . | i | . | .
O=C(NCCn1cc(SCc2ccc(F)cc2)c2ccccc21)c1c(F)cccc1F | 95 | 0 | i | . | .
COc1cccc(-c2ccc([C@@H]3[C@H](CO)N4C(=O)CN(C(=O)CN5CCOCC5)C[C@@H]34)cc2)c1 | . | 0 | . | . | .
O=C(Nc1nnc(S(=O)(=O)N2CCCCCC2)s1)c1ccccc1F | 91 | 0 | i | . | .
CO[C@@H]1CN(C)C(=O)c2ccc(NS(=O)(=O)c3cccc(Cl)c3)cc2OC[C@H](C)NC[C@@H]1C | . | 1 | . | . | .
CCCC#Cc1ccc([C@H]2[C@H](CO)N3CCCCN(S(=O)(=O)c4ccccc4F)C[C@@H]23)cc1 | . | 1 | . | . | .
COc1ccc(CCN2C(=O)CS/C2=N\NC(=O)c2ccc(C(C)(C)C)cc2)cc1OC | 98 | 0 | i | i | 0
CC(C)NC(=O)N(C)C[C@@H]1Oc2ccc(NS(=O)(=O)c3cn(C)cn3)cc2C(=O)N([C@@H](C)CO)C[C@H]1C | . | -1 | . | . | .
O=C1N/C(=C/c2ccc(N3CCOCC3)o2)C(=O)N1c1ccccc1 | 105 | 1 | ? | . | .
CCOC(=O)C1=NN(C(=O)c2ccc(OC)cc2)C(O)(c2ccc(Cl)cc2)C1 (stereo not given) | 96 | 0 | + | i | 0
COc1cc2c(cc1OC)CN(CC(=O)Nc1ccccc1C(=O)NCc1ccccc1)CC2 | 93 | 0 | . | . | .
CC(Sc1nnc(NCc2ccccc2)s1)C(=O)Nc1ccc2c(c1)C(=O)c1ccccc1C2=O (stereo not given) | 107 | 0 | i | . | .
Cc1ccc(S(=O)(=O)N[C@H]2CC[C@@H](CCNC(=O)C3CC3)O[C@@H]2CO)cc1 | . | 0 | . | . | .
C[C@H](CO)N1C[C@H](C)[C@H](CN(C)C(=O)Nc2ccc3c(c2)OCO3)Oc2c(NC(=O)c3ccncc3)cccc2C1=O | . | 0 | . | . | .
Nc1ccc2ccc(O)cc2c1 | 103 | 0 | i | . | .
CCn1cc(C(=O)NC(C)C2CC3CCC2C3)cn1 (stereo not given) | 101 | 0 | i | . | .
COc1cc(COCC(O)CN2CCN(CCN3C(=O)c4cccc5cccc(c45)C3=O)CC2)cc(OC)c1OC (stereo not given) | 101 | 1 | + | i | 1
CCOc1ccc(C(c2c(NC(=O)c3ccccc3)sc(C)c2C)N2CCN(C)CC2)cc1 (stereo not given) | 93 | 0 | i | . | .
CC1=Nc2ccccc2/C1=C/c1sc(=N)n(-c2nccs2)c1O | 135 | . | i | i | 47*
Cc1ccc(/C=C/c2onc(C)c2S(=O)(=O)N2CCC(C(=O)N3CCCCC3)CC2)cc1 | 99 | 0 | i | i | 0
COc1ccc(C=C(C#N)C(=O)c2ccccc2)cc1 | 99 | 0 | i | . | .
Cc1ccc(C)c(S(=O)(=O)N2CCN(C(=O)CCC(=O)c3cc(C)sc3C)CC2)c1 | 96 | 0 | + | i | 0
O=C(NC1CCCC1)N1CC(=O)N2[C@H](CO)[C@@H](c3ccc(/C=C/c4ccccc4)cc3)[C@H]2C1 | . | 0 | . | . | .
C=CCNC(=O)c1ccccc1NC(=O)c1ccccc1 | 100 | . | i | i | 1
Cc1noc(C)c1S(=O)(=O)N(C)C[C@H]1OCCCC[C@H](C)Oc2ccc(NC(=O)Cc3ccccc3)cc2C(=O)N([C@H](C)CO)C[C@H]1C | . | 0 | . | . | .

High-throughput results as filed in PubChem BioAssay.
